Measurements taken from ChEMBL document CHEMBL5316310, “Discovery of MK-8189, a Highly Potent and Selective PDE10A Inhibitor for the Treatment of Schizophrenia” (J Med Chem, 2023).
Converted amounts (≈) assume the structure as drawn. The source made the active and inactive calls. No cut-off for these calls is given here.

Experiments:
[1] = target: cAMP and cAMP-inhibited cGMP 3',5'-cyclic phosphodiesterase 10A (Homo sapiens, UniProt Q9Y233); experiment: Inhibition of human PDE10A2 transfected in human AD293 cells cytosolic fraction using cAMP as substrate by fluorescence polarization assay; assay type: subcellular, Cytosol
cAMP and cAMP-inhibited cGMP 3',5'-cyclic phosphodiesterase 10A, sequence (Q9Y233 whole entry): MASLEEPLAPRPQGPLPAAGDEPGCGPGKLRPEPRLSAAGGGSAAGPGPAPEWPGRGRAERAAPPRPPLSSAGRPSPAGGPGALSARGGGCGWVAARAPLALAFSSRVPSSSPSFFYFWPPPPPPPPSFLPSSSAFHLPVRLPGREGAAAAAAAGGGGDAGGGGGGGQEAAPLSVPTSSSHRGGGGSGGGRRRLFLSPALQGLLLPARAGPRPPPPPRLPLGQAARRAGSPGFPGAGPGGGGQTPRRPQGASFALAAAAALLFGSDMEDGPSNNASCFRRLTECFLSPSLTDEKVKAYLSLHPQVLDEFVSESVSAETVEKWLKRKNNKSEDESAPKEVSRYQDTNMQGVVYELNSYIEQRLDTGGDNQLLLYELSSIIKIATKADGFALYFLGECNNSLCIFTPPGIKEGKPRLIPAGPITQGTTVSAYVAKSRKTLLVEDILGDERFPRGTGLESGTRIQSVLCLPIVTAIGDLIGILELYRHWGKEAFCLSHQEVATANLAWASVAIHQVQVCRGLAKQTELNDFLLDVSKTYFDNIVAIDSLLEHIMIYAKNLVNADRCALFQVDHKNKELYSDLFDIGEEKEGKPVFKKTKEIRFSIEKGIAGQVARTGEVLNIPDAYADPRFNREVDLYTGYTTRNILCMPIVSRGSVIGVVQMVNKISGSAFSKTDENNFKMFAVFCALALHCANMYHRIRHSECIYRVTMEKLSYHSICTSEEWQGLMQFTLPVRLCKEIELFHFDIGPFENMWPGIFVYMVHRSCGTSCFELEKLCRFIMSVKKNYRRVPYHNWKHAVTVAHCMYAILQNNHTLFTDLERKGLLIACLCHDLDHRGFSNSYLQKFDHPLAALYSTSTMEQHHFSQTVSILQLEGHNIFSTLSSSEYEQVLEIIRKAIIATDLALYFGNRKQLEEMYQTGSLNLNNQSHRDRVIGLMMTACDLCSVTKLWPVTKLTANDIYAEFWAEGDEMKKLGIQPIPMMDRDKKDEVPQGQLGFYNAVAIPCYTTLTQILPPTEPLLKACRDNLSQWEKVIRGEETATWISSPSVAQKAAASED

[2] = Unbound plasma clearance in rat; assay type: ADME; settings: in vivo
Outline: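 Rat unbound clearance (CLu) was calculated by dividing the measured rat plasma clearance by the rat plasma free fraction.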

[3] = Selectivity ratio of Ki for N-terminal GST-tagged human recombinant PDE4A1A (1 to 647 residues) expressed in baculovirus-infected Sf9 cells to Ki for human PDE10A2 transfected in human AD293 cells cytosolic fraction
[4] = Selectivity ratio of Ki for N-terminal GST-tagged and C-terminal His-tagged human recombinant PDE7A (122 to 456 residues) expressed in baculovirus-infected Sf9 cells to Ki for human PDE10A2 transfected in human AD293 cells cytosolic fraction
[5] = Selectivity ratio of Ki for N-terminal GST-tagged human recombinant PDE5A1 (1 to 875 residues) expressed in baculovirus-infected Sf9 cells to Ki for human PDE10A2 transfected in human AD293 cells cytosolic fraction
[6] = Selectivity ratio of Ki for N-terminal GST-tagged human recombinant PDE1A expressed in baculovirus-infected Sf9 cells to Ki for human PDE10A2 transfected in human AD293 cells cytosolic fraction
[7] = Selectivity ratio of Ki for Rhesus monkey PDE2A3 transfected in AD293 cells cytosolic fraction to Ki for human PDE10A2 transfected in human AD293 cells cytosolic fraction; assay type: cell-based
[8] = Selectivity ratio of Ki for N-terminal GST-tagged human recombinant PDE11A4 (1 to 943 residues) expressed in baculovirus-infected Sf9 cells to Ki for human PDE10A2 transfected in human AD293 cells cytosolic fraction
[9] = Selectivity ratio of Ki for N-terminal GST-tagged full length human recombinant PDE9A2 expressed in baculovirus-infected Sf9 cells to Ki for human PDE10A2 transfected in human AD293 cells cytosolic fraction
[10] = Selectivity ratio of Ki for N-terminal GST-tagged full length human recombinant PDE8A1 expressed in baculovirus-infected Sf9 cells to Ki for human PDE10A2 transfected in human AD293 cells cytosolic fraction
[11] = Selectivity ratio of Ki for N-terminal His-GST-tagged human recombinant PDE3A(669 to 1141 residues) expressed in baculovirus-infected Sf9 cells to Ki for human PDE10A2 transfected in human AD293 cells cytosolic fraction
[12] = Aqueous solubility of the compound at pH 7; assay type: physicochemical; settings: buffer
P-gp (ABCB1) = P-gp (ABCB1) (Rattus norvegicus, UniProt P43245); experiment: (§1) Substrate activity at rat P-gp assessed as efflux ratio; assay type: ADME
P-gp (ABCB1), sequence (P43245 whole entry): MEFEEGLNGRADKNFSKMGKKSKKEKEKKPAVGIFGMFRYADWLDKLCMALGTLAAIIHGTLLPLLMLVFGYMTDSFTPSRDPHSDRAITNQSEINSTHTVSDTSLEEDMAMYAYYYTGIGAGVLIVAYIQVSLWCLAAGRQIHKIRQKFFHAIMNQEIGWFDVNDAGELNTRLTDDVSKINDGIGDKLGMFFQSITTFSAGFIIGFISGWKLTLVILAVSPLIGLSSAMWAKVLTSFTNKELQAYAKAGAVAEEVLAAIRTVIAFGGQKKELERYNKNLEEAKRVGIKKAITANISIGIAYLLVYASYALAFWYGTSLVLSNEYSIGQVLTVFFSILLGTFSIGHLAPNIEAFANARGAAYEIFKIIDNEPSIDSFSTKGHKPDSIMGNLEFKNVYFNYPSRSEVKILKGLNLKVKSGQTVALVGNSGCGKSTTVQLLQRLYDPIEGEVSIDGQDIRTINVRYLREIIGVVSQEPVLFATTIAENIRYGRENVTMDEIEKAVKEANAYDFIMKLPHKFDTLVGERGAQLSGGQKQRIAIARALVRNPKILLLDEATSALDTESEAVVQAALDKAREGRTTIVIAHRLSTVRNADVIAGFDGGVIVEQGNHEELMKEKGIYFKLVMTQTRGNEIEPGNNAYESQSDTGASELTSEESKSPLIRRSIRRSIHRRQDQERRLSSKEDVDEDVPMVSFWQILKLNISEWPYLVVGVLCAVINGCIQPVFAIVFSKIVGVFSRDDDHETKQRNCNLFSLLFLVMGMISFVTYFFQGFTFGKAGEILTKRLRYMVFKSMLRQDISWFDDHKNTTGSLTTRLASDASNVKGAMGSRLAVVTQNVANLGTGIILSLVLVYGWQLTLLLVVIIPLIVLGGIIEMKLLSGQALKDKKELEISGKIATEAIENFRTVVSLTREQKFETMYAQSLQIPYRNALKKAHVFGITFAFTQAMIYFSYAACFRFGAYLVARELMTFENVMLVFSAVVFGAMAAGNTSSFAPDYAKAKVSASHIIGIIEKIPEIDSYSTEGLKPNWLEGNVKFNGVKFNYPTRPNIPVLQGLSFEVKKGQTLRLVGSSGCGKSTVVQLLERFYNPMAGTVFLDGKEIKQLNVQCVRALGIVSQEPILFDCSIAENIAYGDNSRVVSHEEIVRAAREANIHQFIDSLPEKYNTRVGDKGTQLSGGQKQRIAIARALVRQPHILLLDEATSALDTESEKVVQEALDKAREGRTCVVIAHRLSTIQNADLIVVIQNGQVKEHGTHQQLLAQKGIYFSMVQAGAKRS

Rattus norvegicus = experiment: Cognitive-enhancing activity in rat assessed as improvement in novel object recognition at 0.56 mg/kg, po measured after 1 hr by novel object recognition test; assay type: functional, organism-based
Outline: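 Novel object recognition in rats: oral dosing, then discrimination of a novel object from one seen 48 h earlier. Doses 0.08–0.25 mg/kg; donepezil 0.56 mg/kg as positive control. Groups compared with vehicle (p < 0.05). Plasma for exposure taken 1 h post dose, n = 4/group.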

[13] = target: ATP-dependent translocase ABCB1 (Rattus norvegicus, UniProt P43245); experiment: as §1; assay type: ADME
ATP-dependent translocase ABCB1, sequence (P43245 whole entry): as above

[14] = target: Voltage-gated inwardly rectifying potassium channel KCNH2 (Homo sapiens, UniProt Q12809); experiment: Displacement of MK499 from hERG; assay type: toxicity
Voltage-gated inwardly rectifying potassium channel KCNH2, sequence (Q12809 whole entry): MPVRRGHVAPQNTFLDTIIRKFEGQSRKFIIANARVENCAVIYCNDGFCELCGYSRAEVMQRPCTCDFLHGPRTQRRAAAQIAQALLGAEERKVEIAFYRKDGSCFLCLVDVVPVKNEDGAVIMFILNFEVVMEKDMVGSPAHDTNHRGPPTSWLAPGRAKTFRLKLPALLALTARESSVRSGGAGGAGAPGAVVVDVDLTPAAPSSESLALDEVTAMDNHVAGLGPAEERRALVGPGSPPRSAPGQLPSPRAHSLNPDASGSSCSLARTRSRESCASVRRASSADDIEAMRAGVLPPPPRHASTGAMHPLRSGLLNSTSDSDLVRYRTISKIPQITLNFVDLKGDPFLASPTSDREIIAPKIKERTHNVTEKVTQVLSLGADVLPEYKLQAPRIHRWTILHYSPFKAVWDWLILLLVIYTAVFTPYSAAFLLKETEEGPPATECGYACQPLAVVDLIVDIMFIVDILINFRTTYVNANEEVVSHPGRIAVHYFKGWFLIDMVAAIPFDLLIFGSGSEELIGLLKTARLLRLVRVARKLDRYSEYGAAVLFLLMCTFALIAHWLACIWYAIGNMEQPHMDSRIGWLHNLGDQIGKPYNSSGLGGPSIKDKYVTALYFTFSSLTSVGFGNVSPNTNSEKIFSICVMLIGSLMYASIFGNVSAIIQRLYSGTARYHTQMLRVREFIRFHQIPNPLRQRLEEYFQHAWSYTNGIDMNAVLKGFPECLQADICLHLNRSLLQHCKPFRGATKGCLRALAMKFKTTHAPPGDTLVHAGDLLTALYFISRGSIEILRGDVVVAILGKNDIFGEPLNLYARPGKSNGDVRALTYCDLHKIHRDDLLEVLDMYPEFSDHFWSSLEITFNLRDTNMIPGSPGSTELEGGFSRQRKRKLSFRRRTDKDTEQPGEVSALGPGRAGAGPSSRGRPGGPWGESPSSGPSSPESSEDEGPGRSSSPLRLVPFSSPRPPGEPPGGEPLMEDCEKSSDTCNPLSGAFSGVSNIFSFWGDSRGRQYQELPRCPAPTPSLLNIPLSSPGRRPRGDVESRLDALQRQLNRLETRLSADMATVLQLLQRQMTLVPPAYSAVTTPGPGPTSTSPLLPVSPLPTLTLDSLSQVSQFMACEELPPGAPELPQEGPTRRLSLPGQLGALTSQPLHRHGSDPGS

Row | Ki [1] [nM] | CL free [2] [mL/min/kg] | solubility [12] [µM] | efflux ratio (P-gp (ABCB1)) | Ratio [13] | Compound | Ratio Ki [3] | Ratio Ki [4] | Ratio Ki [5] | Ratio Ki [6] | Ratio Ki [7] | Ratio Ki [8] | Ratio Ki [9] | Ratio Ki [10] | Ratio Ki [11] | Activity (Rattus norvegicus) | IC50 [14] [µM]
1 | 0.054 | 7080 | – | – | – | COc1ccc([C@H]2C[C@@H]2COc2cc(NCc3cnn(C)c3)nc(C)n2)nc1 | > 490000 | > 490000 | > 490000 | > 490000 | > 490000 | > 490000 | > 490000 | > 490000 | > 490000 | – | –
2 | 0.047 | – | 86 (≈ 33 µg/mL) | 0.6 | – | Cc1c(NCc2cnn(C)c2)cc(OC[C@H]2C[C@@H]2c2ccccn2)nc1Cl | > 30000 | > 30000 | > 30000 | > 30000 | > 30000 | > 30000 | > 30000 | > 30000 | > 30000 | – | –
3 | 3.2 | – | – | – | – | Cc1c(Cl)cc(OC[C@H]2C[C@@H]2c2ccccn2)nc1NCc1cnn(C)c1 | – | – | – | – | – | – | – | – | – | – | –
4 | – | – | – | 0.7 | – | Cn1cc(CNc2cc(OC[C@H]3C[C@@H]3c3ccccn3)nc3ccnn23)cn1 | > 5800 | > 5800 | > 5800 | > 5800 | > 5800 | > 5800 | > 5800 | > 5800 | > 5800 | – | –
5 | 0.49 | – | 19 (≈ 7.32 µg/mL) | 0.5 | – | Cn1cc(CNc2cc(OC[C@H]3C[C@@H]3c3ccccn3)nc3ccccc23)cn1 | > 5000 | > 5000 | > 5000 | > 5000 | > 5000 | > 5000 | > 5000 | > 5000 | > 5000 | – | –
6 | 0.11 | – | – | – | – | Cc1nnc(CNc2cc(OC[C@H]3C[C@@H]3c3ccccn3)nc3cccnc23)s1 | > 3600 | > 3600 | > 3600 | > 3600 | > 3600 | > 3600 | > 3600 | > 3600 | > 3600 | – | 25
7 | 0.13 | – | 149 (≈ 57.6 µg/mL) | – | 6.3 | Cn1cc(CNc2cc(OC[C@H]3C[C@@H]3c3ccccn3)nc3cnccc23)cn1 | > 7000 | > 7000 | > 7000 | > 7000 | > 7000 | > 7000 | > 7000 | > 7000 | > 7000 | – | –
8 | 0.6 | – | – | – | – | Cc1nc(NCc2cnn(C)c2)cc(OC[C@H]2C[C@@H]2c2ccccn2)n1 | > 67000 | > 67000 | > 67000 | > 67000 | > 67000 | > 67000 | > 67000 | > 67000 | > 67000 | – | –

Further lines, the molecule ahead of its results:

Row | Compound | Ki [1] [nM] | CL free [2] [mL/min/kg] | solubility [12] [µM] | efflux ratio (P-gp (ABCB1)) | Ratio [13] | Ratio Ki [3] | Ratio Ki [4] | Ratio Ki [5] | Ratio Ki [6] | Ratio Ki [7] | Ratio Ki [8] | Ratio Ki [9] | Ratio Ki [10] | Ratio Ki [11] | Activity (Rattus norvegicus) | IC50 [14] [µM]
9 | Cc1nc(C)c(CNc2nc(OCCCc3ccc4ccccc4n3)nc(Cl)c2C)s1 | – | 12000 | – | – | – | > 5000 | > 5000 | > 5000 | > 5000 | > 5000 | > 5000 | > 5000 | > 5000 | > 5000 | – | –
10 | Cc1c(Cl)nc(OC[C@H]2C[C@@H]2c2ccccn2)nc1NCc1cnn(C)c1 | – | 2900 | – | 2 | – | > 2500 | > 2500 | > 2500 | > 2500 | > 2500 | > 2500 | > 2500 | > 2500 | > 2500 | – | –
11 | Cn1cc(CNc2cc(OC[C@H]3C[C@@H]3c3ccccn3)nc3ncccc23)cn1 | 8.6 | – | – | – | – | – | – | – | – | – | – | – | – | – | – | –
12 | Cc1nc(NCc2nnc(C)s2)cc(OC[C@H]2C[C@@H]2c2ccccn2)n1 | 0.33 | 185 | – | – | – | > 45000 | > 45000 | > 45000 | > 45000 | > 45000 | > 45000 | > 45000 | > 45000 | > 45000 | – | –
13 | COc1ccc([C@H]2C[C@@H]2COc2cc(NCc3nnc(C)s3)nc(C)n2)nc1 | 0.038 | 530 | – | – | – | > 225000 | > 225000 | > 225000 | > 225000 | > 225000 | > 225000 | > 225000 | > 225000 | > 225000 | – | –
14 | Cc1ccc([C@H]2C[C@@H]2COc2cc(NCc3cnn(C)c3)nc(C)n2)nc1 | 0.061 | 4740 | – | – | – | > 425000 | > 425000 | > 425000 | > 425000 | > 425000 | > 425000 | > 425000 | > 425000 | > 425000 | – | –
15 | COc1cc2c(cc1OC)C(=O)C(CC1CCN(Cc3ccccc3)CC1)C2 (centres undefined) | – | – | – | – | – | – | – | – | – | – | – | – | – | – | Active | –
16 | Cn1cc(CNc2cc(OC[C@H]3C[C@@H]3c3ccccn3)nc3ccncc23)cn1 | 0.12 | – | 22 (≈ 8.5 µg/mL) | – | 24 | > 20000 | > 20000 | > 20000 | > 20000 | > 20000 | > 20000 | > 20000 | > 20000 | > 20000 | – | –
17 | Cn1cc(CNc2cc(OC[C@H]3C[C@@H]3c3ccccn3)nc3cccnc23)cn1 | 0.87 | – | 81 (≈ 31.3 µg/mL) | 0.7 | – | > 2000 | > 2000 | > 2000 | > 2000 | > 2000 | > 2000 | > 2000 | > 2000 | > 2000 | – | –
